# Assay results of several laboratories.
# Protocols differ between the studies behind these lines.
# SIRT3: NAD-dependent protein deacetylase sirtuin-3, mitochondrial (SIRT3, Homo sapiens, UniProt Q9NTG7)
# AGTR2: Type-2 angiotensin II receptor (AGTR2, Homo sapiens, UniProt P50052)
# PTGS1: Prostaglandin G/H synthase 1 (PTGS1, Ovis aries, UniProt P05979)
SMILES,target,assay,system,setting,inhibition [%]
CCCCCCCCCCCCNC(=S)NCCCC[C@H](NC(=O)OCc1ccccc1)C(=O)N[C@@H](Cc1c[nH]c2ccccc12)C(=O)N[C@@H](CCCCN)C(N)=O,SIRT3,"enzyme activity, inhibitor",,10 µM,21
COc1cc(NC(C)=O)c(Cl)cc1C(=O)Nc1nccs1,AGTR2,cell-free assay,,10 µM,2.7
CCCCCC1CC(=O)c2cc(F)cc(F)c2O1 (stereo not drawn),SIRT3,"enzyme activity, inhibitor, fluorescence",,200 µM,9.6
O=C(c1ccc(Cl)cc1)N(Cc1ccccc1)C1CCCCC1,AGTR2,cell-free assay,,10 µM,4.4
CCCCCCCCCCCCNC(=S)NCCCC[C@H](NC(=O)OCc1ccccc1)C(=O)N[C@@H](CCCCN)C(=O)N[C@@H](CCCNC(=N)N)C(N)=O,SIRT3,"enzyme activity, inhibitor",,1 µM,54
C[C@@H]1O[C@@H](OC[C@H]2O[C@@H](O[C@H]3[C@H](Oc4c(-c5ccc(O)cc5)oc5cc(O)cc(O)c5c4=O)O[C@H](CO)[C@@H](O)[C@@H]3O)[C@H](O)[C@@H](O)[C@@H]2O)[C@H](O)[C@H](O)[C@H]1O,PTGS1,"enzyme activity, inhibitor, absorbance",,50 µM,53.3
O=C(COc1ccc2cc(C(=O)Nc3ccccc3)ccc2c1)NCc1ccc(O)c(O)c1,"Signal transducer and activator of transcription 5A, SH2 (Homo sapiens, UniProt P42229)","ligand displacement, FP",,100 µM,1
CN1CCN(CCCOc2ccc(=O)n(-c3ccc(Cl)c(Cl)c3)n2)CC1,"Transient receptor potential cation channel subfamily V member 1 (TRPV1, Homo sapiens, UniProt Q8NER1)",ligand displacement,,1 µM,17.1
Oc1cccc(Nc2nc(-c3ccc(F)cc3F)cs2)c1,"Sodium-dependent serotonin transporter (SLC6A4, Homo sapiens, UniProt P31645)",cell-free assay,,10 µM,-7.7
CC(=S)NCCCC[C@H](NC(=O)OCc1ccccc1)C(=O)N[C@@H](Cc1c[nH]c2ccccc12)C(=O)N[C@@H](CCCCN)C(N)=O,SIRT3,"enzyme activity, inhibitor",,10 µM,59
CNc1cc(Oc2cc(C(=O)Nc3cc(N4CCN(C)CC4)cc(C(F)(F)F)c3)ccc2C)ncn1,"STE20-related kinase adapter protein alpha (STRADA, Homo sapiens, UniProt Q7RTN6)","target engagement in cells, inhibitor, chemoproteomics",Huh-7,1 µM,-86.8
NC(=O)CCNC(=S)NCCCC[C@H](NS(=O)(=O)c1cccc(F)c1)C(=O)N[C@@H](Cc1c[nH]c2ccccc12)C(=O)NC1CCC1,SIRT3,"enzyme activity, inhibitor",,10 µM,30
C[C@@H]1O[C@@H](O[C@H]2[C@H](Oc3c(-c4ccc(O)cc4)oc4cc(O)cc(O)c4c3=O)O[C@H](CO[C@@H]3O[C@H](CO)[C@@H](O)[C@H](O)[C@H]3O)[C@@H](O)[C@@H]2O)[C@H](O)[C@H](O)[C@H]1O,PTGS1,"enzyme activity, inhibitor, absorbance",,50 µM,76.2
CCCC1CC(=O)c2cc(Cl)cc(Br)c2O1 (stereo not drawn),SIRT3,"enzyme activity, inhibitor, fluorescence",,200 µM,7
CC(=S)NCCCC[C@H](NC(=O)OCc1ccccc1)C(=O)N[C@@H](Cc1c[nH]c2ccccc12)C(=O)N[C@@H](CCC(=O)O)C(N)=O,SIRT3,"enzyme activity, inhibitor",,10 µM,9
O=C1CC(CCNC(=S)NCCCC[C@H](NS(=O)(=O)c2cccc(F)c2)C(=O)N[C@@H](Cc2c[nH]c3ccccc23)C(=O)NC2CCC2)=NO1,SIRT3,"enzyme activity, inhibitor",,10 µM,40
C[C@@H](NC(=O)[C@H](CCCCNC(=O)C(F)(F)F)NS(C)(=O)=O)C(=O)N[C@@H](CCCNC(=N)N)C(N)=O,SIRT3,"enzyme activity, inhibitor",,100 µM,10
CCCCCCCC1CC(=O)c2cc(Cl)cc(Br)c2O1 (stereo not drawn),SIRT3,"enzyme activity, inhibitor, fluorescence",,200 µM,8.3
Cc1ncc([N+](=O)[O-])n1C(=NO)c1ccccc1C(F)(F)F,"Fas-activated serine/threonine kinase (Homo sapiens, UniProt Q14296)","enzyme activity, inhibitor",,10 µM,7.77
Cc1ccc(C(=O)Nc2ccc(S(=O)(=O)O)c3cc(S(=O)(=O)O)cc(S(=O)(=O)O)c23)cc1NC(=O)c1cccc(NC(=O)Nc2cccc(C(=O)Nc3cc(C(=O)Nc4ccc(S(=O)(=O)O)c5cc(S(=O)(=O)O)cc(S(=O)(=O)O)c45)ccc3C)c2)c1,SIRT3,"enzyme activity, inhibitor",,100 µM,6
CN(C)C1CCN(CC#Cc2nn(C3CCCC3)c3nc(NCc4ccccc4)ncc23)C1 (stereo not drawn),"Serine/threonine-protein kinase Nek2 (NEK2, Homo sapiens, UniProt P51955)","enzyme activity, inhibitor, FRET",,0.1 µM,2
CC(=S)NCCCC[C@H](NC(=O)OCc1ccccc1)C(=O)N[C@@H](Cc1c[nH]c2ccccc12)C(=O)N[C@@H](CC(N)=O)C(N)=O,SIRT3,"enzyme activity, inhibitor",,10 µM,14
COc1ccc2c(c1)C(CC(=O)O)=C/C2=C\c1ccc(-c2ccccc2)cc1,PTGS1,"enzyme activity, inhibitor",,4 µM,49
O=c1cc(-c2ccccc2)oc2c(Br)cc(Cl)cc12,SIRT3,"enzyme activity, inhibitor, fluorescence",,200 µM,12
CCCCCCCCCCCCNC(=S)NCCCC[C@H](NC(=O)OCc1ccccc1)C(=O)N[C@@H](Cc1c[nH]c2ccccc12)C(=O)N[C@@H](CCCCNC(=N)N)C(N)=O,SIRT3,"enzyme activity, inhibitor",,10 µM,20
CCCCCC1C=Cc2cc(Cl)cc(Br)c2O1 (stereo not drawn),SIRT3,"enzyme activity, inhibitor, fluorescence",,200 µM,2
Cn1c(CNC(=S)NCCCC[C@H](NS(=O)(=O)c2cccc(F)c2)C(=O)N[C@@H](Cc2c[nH]c3ccccc23)C(=O)NC2CCC2)n[nH]c1=S,SIRT3,"enzyme activity, inhibitor",,30 µM,51
CCCCCC1CC(O)c2cc(Cl)cc(Br)c2O1 (stereo not drawn),SIRT3,"enzyme activity, inhibitor, fluorescence",,200 µM,3.6
CCCCNC(=S)NCCCC[C@H](NS(=O)(=O)c1cccc(F)c1)C(=O)N[C@@H](Cc1c[nH]c2ccccc12)C(=O)NC1CCC1,SIRT3,"enzyme activity, inhibitor",,1 µM,16
CCCCCC1CCc2cc(Cl)cc(Br)c2O1 (stereo not drawn),SIRT3,"enzyme activity, inhibitor, fluorescence",,200 µM,1.2
O=C(Nc1ccc(S(=O)(=O)N2CCC(Cl)CC2)cc1)c1ccc([N+](=O)[O-])o1,"Androgen receptor (Ar, Rattus norvegicus, UniProt P15207)","ligand displacement, radioligand",,10 µM,8
CCCCCC1CC(=O)c2cc([N+](=O)[O-])ccc2O1 (stereo not drawn),SIRT3,"enzyme activity, inhibitor, fluorescence",,200 µM,16
O=c1c(O)c(-c2ccc(O)cc2)oc2cc(O[C@@H]3O[C@H](CO)[C@@H](O)[C@H](O)[C@H]3O)cc(O)c12,PTGS1,"enzyme activity, inhibitor, absorbance",,50 µM,58.8
